Measurements as given in ChEMBL document CHEMBL2429787, “Sulfonyl-polyol N,N-dichloroamines with rapid, broad-spectrum antimicrobial activity” (Bioorg Med Chem Lett, 2013).
Values after ≈ are worked out from the molar mass of the structure shown.

Key:
Escherichia coli [1] = assay: Bactericidal activity against Escherichia coli ATCC 25922 at pH 7 after 1 hr by CLSI method; type: functional; conditions: ATCC 25922, 1 h
How it was run: (§1)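 MBC by modified CLSI M26-A: broth replaced with 0.9% acetate saline buffer pH 4 or PBS pH 7. Mid-log bacteria were centrifuged and resuspended in buffer, then added to serial twofold compound dilutions (final 10⁵–10⁶ CFU/mL) for 1 h at room temperature. Aliquots were plated on agar (24 h, 35 °C) and CFU counted. MBC is the lowest concentration giving >99.9% kill.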

Staphylococcus aureus [2] = assay: Bactericidal activity against Staphylococcus aureus ATCC 29213 at pH 7 after 1 hr by CLSI method; type: functional; conditions: ATCC 29213, 1 h; how it was run: as §1
Staphylococcus aureus [3] = assay: Bactericidal activity against Staphylococcus aureus ATCC 29213 at pH 4 after 1 hr by CLSI method; type: functional; conditions: ATCC 29213, 1 h; how it was run: as §1
Escherichia coli [4] = assay: Bactericidal activity against Escherichia coli ATCC 25922 at pH 4 after 1 hr by CLSI method; type: functional; conditions: ATCC 25922, 1 h; how it was run: as §1
Human adenovirus 5 [5] = assay: Virucidal activity against Adenovirus 5 ATCC VR-1516 infected in human A549 cells assessed as viral cytopathic effect at pH 4 incubated for 1 hr measured after 6 days by three-fold serial dilution assay; type: functional, organism-based
How it was run: (§2)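 Virus was diluted in 20 mM PBS or 5 mM acetate saline buffer with 2.5% glycerol and mixed 1:1 with threefold compound dilutions (quadruplicate) for 60 min at room temperature. It was neutralized with 2× D-MEM/F12 plus 20% FBS for 60 min, then adsorbed 1–2 h at 37 °C onto A549 (Ad5) or Vero (HSV-1) cells. Cells were washed, grown 6 days, and CPE read by CCK-8. IC50 came from a sigmoidal fit with top fixed at 100.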

Human adenovirus 5 [6] = assay: Virucidal activity against Adenovirus 5 ATCC VR-1516 infected in human A549 cells assessed as viral cytopathic effect at pH 7 incubated for 1 hr measured after 6 days by three-fold serial dilution assay; type: functional, organism-based; how it was run: as §2
Human alphaherpesvirus 1 = assay: Virucidal activity against Herpes simplex virus (type 1 / strain F) ATCC VR-733 infected in african geen monkey Vero cells assessed as viral cytopathic effect at pH 7 incubated for 1 hr measured after 6 days by three-fold serial dilution assay; type: functional, organism-based; how it was run: as §2
Human adenovirus 5 [7] = assay: Ratio of IC50 for Adenovirus 5 ATCC VR-1516 at pH 7 to IC50 for Adenovirus 5 ATCC VR-1516 at pH 4; type: functional
How it was run: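 Ad5 virucidal IC50 was determined in PBS (pH 7) and acetate saline buffer (pH 4) using 60 min room-temperature exposure, neutralization, A549 infection, 6-day CPE by CCK-8 and sigmoidal fit. The ratio is IC50 at pH 7 over IC50 at pH 4.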

Staphylococcus aureus [8] = assay: Ratio of MBC for Staphylococcus aureus ATCC 29213 at pH 7 to MBC for Staphylococcus aureus ATCC 29213 at pH 4; type: functional
How it was run: (§3)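 MBC was measured in PBS pH 7 and in acetate saline buffer pH 4 (1 h room-temperature exposure, >99.9% kill endpoint, CFU plating). The ratio is MBC at pH 7 over MBC at pH 4.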

Escherichia coli [9] = assay: Ratio of MBC for Escherichia coli ATCC 25922 at pH 7 to MBC for Escherichia coli ATCC 25922 at pH 4; type: functional; how it was run: as §3
[10] = Toxicity in epiocular tissue irritancy model (unknown origin) assessed as tissue viability up to 46 mins relative to control; type: tissue-based, Eye; conditions: read-out: Activity
How it was run: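 EpiOcular tissue model: after exposure, tissues were rinsed in PBS and held in MTT for 3 h, then extracted overnight. Viability was read from MTT absorbance against untreated control and correlated with a Draize-type irritancy score.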

[11] = Stability of the compound in aqueous solution; type: physicochemical; conditions: buffer
[12] = Human mastadenovirus C, ATCC VR-1516, A549, read-out: IC50
[13] = Human alphaherpesvirus 1, Strain F ATCC VR 733, Vero, read-out: IC50

Row | Stability [11] | SMILES | MBC (Escherichia coli [1]) | MBC (Staphylococcus aureus [2]) | MBC (Staphylococcus aureus [3]) | MBC (Escherichia coli [4]) | IC50 (Human adenovirus 5 [5]; [12]) | IC50 (Human adenovirus 5 [6]; [12]) | IC50 (Human alphaherpesvirus 1; [13]) | IC50 (Human adenovirus 5 [5]; a549) | IC50 (Human adenovirus 5 [6]; a549) | IC50 (Human alphaherpesvirus 1; vero) | Ratio IC50 (Human adenovirus 5 [7]) | Ratio (Staphylococcus aureus [8]) | Ratio (Escherichia coli [9]) | viability at 46 min [10]
1 |  | CC(=O)OCC(O)CS(=O)(=O)CCC(C)(C)N(Cl)Cl (stereo not drawn) | 64 µg/mL (≈ 190 µM) | 32 µg/mL (≈ 95.2 µM) | 4 µg/mL (≈ 11.9 µM) | 2 µg/mL (≈ 5.95 µM) |  |  |  |  |  |  |  |  |  | 
2 |  | CC(C)(CO)CS(=O)(=O)CCC(C)(C)N(Cl)Cl | 64 µg/mL (≈ 209 µM) | 128 µg/mL (≈ 418 µM) | 2 µg/mL (≈ 6.53 µM) | 4 µg/mL (≈ 13.1 µM) | 1800 nM | 9600 nM | 900 nM |  |  |  |  |  |  | 
3 |  | CC(C)(CCS(=O)(=O)C[C@H](O)CO)N(Cl)Cl | 32 µg/mL (≈ 109 µM) | 4 µg/mL (≈ 13.6 µM) | 2 µg/mL (≈ 6.8 µM) | 2 µg/mL (≈ 6.8 µM) | 2200 nM | 14000 nM | 1200 nM |  |  |  |  |  |  | 
4 |  | CC(C)(CCS(=O)(=O)CCCCC(O)CO)N(Cl)Cl (stereo not drawn) |  |  |  |  |  |  |  | ND(Unstable) | ND(Unstable) | ND(Unstable) |  |  |  | 
5 |  | CC(C)(CCS(=O)(=O)CC(O)CO)N(Cl)Cl (stereo not drawn) | 16 µg/mL (≈ 54.4 µM) | 4 µg/mL (≈ 13.6 µM) | 2 µg/mL (≈ 6.8 µM) | 2 µg/mL (≈ 6.8 µM) | 2700 nM | 26000 nM | 1500 nM |  |  |  | 10 | 2 | 8 | 50%
6 |  | CC(C)(CCS(=O)(=O)CCO)N(Cl)Cl | 8 µg/mL (≈ 30.3 µM) | 16 µg/mL (≈ 60.6 µM) | 1 µg/mL (≈ 3.79 µM) | 0.5 µg/mL (≈ 1.89 µM) | 1400 nM | 4500 nM | 700 nM |  |  |  | 3.2 | 16 | 16 | 
7 | Stable | CN(CCCO)S(=O)(=O)CCC(C)(C)N(Cl)Cl |  |  |  |  |  |  |  | ND(Unstable) | ND(Unstable) | ND(Unstable) |  |  |  | 
8 |  | CC(C)(CS(=O)(=O)CCO)N(Cl)Cl |  |  | 1 µg/mL (≈ 4 µM) | 1 µg/mL (≈ 4 µM) | 2300 nM |  |  |  | ND(Unstable) | ND(Unstable) |  |  |  | 
9 |  | CC(C)(CCS(=O)(=O)CCCO)N(Cl)Cl |  |  |  |  |  |  |  | ND(Unstable) | ND(Unstable) | ND(Unstable) |  |  |  | 
10 |  | CO[C@H]1O[C@H](CS(=O)(=O)CCC(C)(C)N(Cl)Cl)[C@@H](O)[C@H](O)[C@H]1O | 512 µg/mL (≈ 1290 µM) | 256 µg/mL (≈ 646 µM) | 8 µg/mL (≈ 20.2 µM) | 8 µg/mL (≈ 20.2 µM) |  |  |  |  |  |  |  |  |  | 
11 |  | CC(C)(CCS(=O)(=O)CC(O)C(O)CO)N(Cl)Cl (stereo not drawn) | 128 µg/mL (≈ 395 µM) | 32 µg/mL (≈ 98.7 µM) | 1 µg/mL (≈ 3.08 µM) | 2 µg/mL (≈ 6.17 µM) |  |  |  |  |  |  |  |  |  | 
12 |  | CC(C)(CCS(=O)(=O)CCC(O)CO)N(Cl)Cl (stereo not drawn) | 64 µg/mL (≈ 208 µM) | 16 µg/mL (≈ 51.9 µM) | 1 µg/mL (≈ 3.24 µM) | 2 µg/mL (≈ 6.49 µM) | 1400 nM | 18000 nM | 1200 nM |  |  |  |  |  |  | 
13 |  | CC(C)(CCS(=O)(=O)C[C@@H](O)CO)N(Cl)Cl | 32 µg/mL (≈ 109 µM) | 4 µg/mL (≈ 13.6 µM) | 1 µg/mL (≈ 3.4 µM) | 2 µg/mL (≈ 6.8 µM) | 2400 nM | 13000 nM | 1000 nM |  |  |  |  |  |  | 
14 |  | CC(C)(CCS(=O)(=O)C(CO)C(O)CO)N(Cl)Cl (stereo not drawn) | 64 µg/mL (≈ 197 µM) | 16 µg/mL (≈ 49.3 µM) | 2 µg/mL (≈ 6.17 µM) | 2 µg/mL (≈ 6.17 µM) | 1500 nM | 19000 nM | 3000 nM |  |  |  |  |  |  | 
15 |  | CN(CCO)S(=O)(=O)CCC(C)(C)N(Cl)Cl | 64 µg/mL (≈ 218 µM) | 128 µg/mL (≈ 437 µM) | 1 µg/mL (≈ 3.41 µM) | 2 µg/mL (≈ 6.82 µM) | 1500 nM | 14000 nM | 1200 nM |  |  |  |  |  |  | 
16 |  | CC(=O)OCC(CS(=O)(=O)CCC(C)(C)N(Cl)Cl)OC(C)=O (stereo not drawn) | 128 µg/mL (≈ 338 µM) | 128 µg/mL (≈ 338 µM) | 2 µg/mL (≈ 5.29 µM) | 1 µg/mL (≈ 2.64 µM) |  |  |  |  |  |  |  |  |  | 
17 |  | CC(C)(CCS(=O)(=O)CCCCCCCCO)N(Cl)Cl | 256 µg/mL (≈ 735 µM) | 128 µg/mL (≈ 367 µM) |  |  |  | 32000 nM |  | ND(Unstable) |  |  |  |  |  | 
